Assay results: ChEMBL document CHEMBL3407369, “Exploration of cyanine compounds as selective inhibitors of protein arginine methyltransferases: synthesis and biological evaluation” (J Med Chem, 2015)
The source made the active and inactive calls. No cut-off for these calls is given here.

How the values were obtained:
[1] = molecular target: T1, Protein arginine N-methyltransferase 1 (Homo sapiens, UniProt Q99873); test: Displacement of [3H]-SAM from recombinant His6-tagged PRMT1 (unknown origin) expressed in Escherichia coli BL21(DE3) at 30 uM incubated for 5 mins prior to H4(1 to 20)-BTN peptide addition measured after 8 mins by scintillation proximity assay
Method in brief: (§1)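 His6-PRMT1 (0.02 µM) was purified from E. coli BL21(DE3) on Ni-NTA. It was preincubated 5 min with compound (10, 30 or 90 µM) and [3H]SAM (0.5 µM) in 50 mM HEPES pH 8.0, 1 mM EDTA, 50 mM NaCl, 0.5 mM DTT at ~25 °C. Biotinylated H4(1–20) peptide (1 µM) was added and the reaction run 8 min. It was quenched with isopropanol and read with streptavidin SPA beads. % inhibition was taken against water (full activity) and no-peptide blanks.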
Target sequence in this assay (Q99873 whole entry, looked up): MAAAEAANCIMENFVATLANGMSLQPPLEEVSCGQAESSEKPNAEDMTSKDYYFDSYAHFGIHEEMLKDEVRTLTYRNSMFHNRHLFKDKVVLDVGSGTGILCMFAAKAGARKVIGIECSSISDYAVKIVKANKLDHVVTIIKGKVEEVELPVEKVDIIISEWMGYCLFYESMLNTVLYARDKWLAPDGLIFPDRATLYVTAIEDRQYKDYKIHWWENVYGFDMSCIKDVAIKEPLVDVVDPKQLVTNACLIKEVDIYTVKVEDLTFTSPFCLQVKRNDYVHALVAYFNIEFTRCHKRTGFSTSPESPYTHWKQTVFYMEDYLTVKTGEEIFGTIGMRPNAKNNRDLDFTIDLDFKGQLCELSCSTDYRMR

[2] = molecular target: T1, Protein arginine N-methyltransferase 1; test: Displacement of [3H]-SAM from recombinant His6-tagged PRMT1 (unknown origin) expressed in Escherichia coli BL21(DE3) at 90 uM incubated for 5 mins prior to H4(1 to 20)-BTN peptide addition measured after 8 mins by scintillation proximity assay; method in brief: as §1
Target sequence in this assay (Q99873 whole entry, looked up): as above

[3] = molecular target: T1, Protein arginine N-methyltransferase 1; test: Displacement of [3H]-SAM from recombinant His6-tagged PRMT1 (unknown origin) expressed in Escherichia coli BL21(DE3) at 10 uM incubated for 5 mins prior to H4(1 to 20)-BTN peptide addition measured after 8 mins by scintillation proximity assay; method in brief: as §1
Target sequence in this assay (Q99873 whole entry, looked up): as above

[4] = molecular target: T1, Protein arginine N-methyltransferase 1; test: Displacement of [3H]-SAM from recombinant His6-tagged PRMT1 (unknown origin) expressed in Escherichia coli BL21(DE3) incubated for 5 mins prior to H4(1 to 20)-BTN peptide addition measured after 8 mins by scintillation proximity assay
Method in brief: (§2)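 Serial compound dilutions were tested in the same SPA format (His-tagged enzyme purified from E. coli BL21(DE3), 5 min preincubation, H4(1–20)-biotin substrate, 8 min reaction, ~25 °C, HEPES pH 8.0 buffer). [3H]SAM and peptide were set near their predetermined Km values for each enzyme. Remaining activity was fitted to a Hill-modified IC50 equation, giving IC50 and Hill coefficient.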
Target sequence in this assay (Q99873 whole entry): as the sequence (Q99873 whole entry, looked up) above

[5] = molecular target: Protein arginine N-methyltransferase 8 (Homo sapiens, UniProt Q9NR22); test: Displacement of [3H]-SAM from recombinant His6-tagged PRMT8 (unknown origin) expressed in Escherichia coli BL21(DE3) incubated for 5 mins prior to H4(1 to 20)-BTN peptide addition measured after 8 mins by scintillation proximity assay; method in brief: as §2
[6] = molecular target: Protein arginine N-methyltransferase 5 (Homo sapiens, UniProt O14744); test: Displacement of [3H]-SAM from recombinant His6-tagged PRMT5 (unknown origin) expressed in Escherichia coli BL21(DE3) incubated for 5 mins prior to H4(1 to 20)-BTN peptide addition measured after 8 mins by scintillation proximity assay
Method in brief: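 Recombinant His6-PRMT5 was purified on Ni-NTA after IPTG induction in E. coli BL21(DE3). [3H]SAM and H4(1–20)BTN were set near their predetermined Km. Serially diluted compound was preincubated 5 min before peptide addition, reacted 8 min, isopropanol-quenched, and read with streptavidin SPA beads. IC50 and nH came from a Hill fit.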

[7] = molecular target: T2, Histone-arginine methyltransferase CARM1 (Homo sapiens, UniProt Q86X55); test: Displacement of [3H]-SAM from recombinant GST-tagged CARM1 (unknown origin) expressed in Escherichia coli BL21(DE3) incubated for 5 mins prior to H3.3 protein addition measured after 8 mins by P81 filter paper binding assay
T2 sequence (Q86X55 whole entry): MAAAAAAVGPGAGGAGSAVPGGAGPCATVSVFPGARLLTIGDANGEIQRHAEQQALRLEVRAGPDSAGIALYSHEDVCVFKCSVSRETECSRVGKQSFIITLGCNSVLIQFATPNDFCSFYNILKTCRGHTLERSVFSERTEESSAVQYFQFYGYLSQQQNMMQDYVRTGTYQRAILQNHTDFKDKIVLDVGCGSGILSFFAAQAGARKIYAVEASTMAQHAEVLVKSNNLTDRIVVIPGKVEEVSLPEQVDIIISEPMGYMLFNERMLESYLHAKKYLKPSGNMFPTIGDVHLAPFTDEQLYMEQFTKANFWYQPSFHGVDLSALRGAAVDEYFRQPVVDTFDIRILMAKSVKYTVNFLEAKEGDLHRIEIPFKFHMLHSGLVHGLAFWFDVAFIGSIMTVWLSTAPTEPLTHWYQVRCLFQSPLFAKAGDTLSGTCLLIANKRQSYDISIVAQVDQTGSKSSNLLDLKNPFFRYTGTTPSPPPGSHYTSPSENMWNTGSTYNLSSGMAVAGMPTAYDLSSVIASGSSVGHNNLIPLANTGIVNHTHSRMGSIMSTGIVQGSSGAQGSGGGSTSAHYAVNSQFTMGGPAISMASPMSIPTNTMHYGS

[8] = species: Homo sapiens; test: Selectivity ratio of IC50 for recombinant His6-tagged PRMT5 (unknown origin) to IC50 for recombinant His6-tagged PRMT1 (unknown origin)
[9] = species: Homo sapiens; test: Selectivity ratio of IC50 for recombinant […] (unknown origin) to IC50 for recombinant His6-tagged PRMT1 (unknown origin)
[10] = species: Homo sapiens; test: Selectivity ratio of IC50 for recombinant His6-tagged PRMT8 (unknown origin) to IC50 for recombinant His6-tagged PRMT1 (unknown origin)

Protein arginine N-methyltransferase 5, sequence (O14744 whole entry): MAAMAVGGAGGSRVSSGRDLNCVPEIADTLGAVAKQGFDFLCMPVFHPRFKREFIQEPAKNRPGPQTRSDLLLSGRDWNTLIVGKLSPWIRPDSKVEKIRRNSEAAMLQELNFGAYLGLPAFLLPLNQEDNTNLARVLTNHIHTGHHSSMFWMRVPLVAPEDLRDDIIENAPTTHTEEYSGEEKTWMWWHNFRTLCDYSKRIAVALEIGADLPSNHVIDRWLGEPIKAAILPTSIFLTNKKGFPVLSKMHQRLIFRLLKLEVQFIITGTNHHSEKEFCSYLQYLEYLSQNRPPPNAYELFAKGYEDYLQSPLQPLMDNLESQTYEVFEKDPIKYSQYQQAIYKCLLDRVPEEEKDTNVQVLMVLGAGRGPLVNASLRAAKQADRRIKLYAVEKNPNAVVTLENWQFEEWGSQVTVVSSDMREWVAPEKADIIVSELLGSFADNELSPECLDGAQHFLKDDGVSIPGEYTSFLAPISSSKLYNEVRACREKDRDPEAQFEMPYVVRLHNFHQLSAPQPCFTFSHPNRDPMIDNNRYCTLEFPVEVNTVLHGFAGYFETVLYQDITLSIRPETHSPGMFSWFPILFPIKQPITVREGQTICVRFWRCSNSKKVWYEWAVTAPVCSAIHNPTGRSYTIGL
Protein arginine N-methyltransferase 8, sequence (Q9NR22 whole entry): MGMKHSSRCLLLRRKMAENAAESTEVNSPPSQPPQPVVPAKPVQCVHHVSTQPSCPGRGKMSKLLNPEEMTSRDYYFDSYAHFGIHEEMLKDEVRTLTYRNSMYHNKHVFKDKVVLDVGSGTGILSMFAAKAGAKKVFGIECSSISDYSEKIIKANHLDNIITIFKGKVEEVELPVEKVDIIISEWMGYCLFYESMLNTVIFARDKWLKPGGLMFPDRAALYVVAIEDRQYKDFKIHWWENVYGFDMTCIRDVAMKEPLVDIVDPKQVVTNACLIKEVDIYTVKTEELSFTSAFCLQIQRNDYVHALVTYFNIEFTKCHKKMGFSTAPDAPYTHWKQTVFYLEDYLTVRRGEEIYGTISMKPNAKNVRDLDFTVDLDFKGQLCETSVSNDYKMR

Row | Compound | inhibition [3] | IC50 [4] [µM] | also measured
1 | CCN1/C(=C/C=C/C=C/C2=[N+](CC)c3ccc4ccccc4c3C2(C)C)C(C)(C)c2c1ccc1ccccc21 | 89% | 3.39 | 
2 | CCCCN1/C(=C/C=C(Br)/C=C/C2=[N+](CCCC)c3ccc(Br)cc3C2(C)C)C(C)(C)c2cc(Br)ccc21 | 96% | 3.38 | IC50 [5]: 84.9 µM; IC50 [6]: 35.4 µM; IC50 [7]: 21.5 µM
3 | CCCCN1/C(=C/C=C/c2sc3c4ccccc4ccc3[n+]2CCCC)Sc2c1ccc1ccccc21 | 99% | 4 | 
4 | CCCCN1/C(=C/C(C)=C/c2sc3ccccc3[n+]2CCCC)Sc2ccccc21 | 77% |  | 
5 | CCCC[N+]1=C(C)C(C)(C)c2ccccc21 | inactive |  | inhibition [1]: inactive; inhibition [2]: inactive
6 | CC1(C)C(/C=C/C=C2/N(CCCc3ccccc3)c3ccc4ccccc4c3C2(C)C)=[N+](CCCc2ccccc2)c2ccc3ccccc3c21 | 100% | 0.61 | IC50 [5]: 1.74 µM; IC50 [6]: 1.4 µM
7 | CCN1/C(=C/C(C)=C/c2sc3c4ccccc4ccc3[n+]2CC)Sc2c1ccc1ccccc21 | 92% | 2.37 | 
8 | C(/C=C/c1sc2c3ccccc3ccc2[n+]1CCCc1ccccc1)=C1/Sc2c(ccc3ccccc23)N1CCCc1ccccc1 | 100% | 3.05 | IC50 [5]: 28.4 µM; Ratio IC50 [8]: 2; Ratio IC50 [9]: 2; Ratio IC50 [10]: > 9; IC50 [6]: 7.04 µM; IC50 [7]: 5.8 µM
9 | CCN1/C(=C/C=C/c2sc3c4ccccc4ccc3[n+]2CC)Sc2c1ccc1ccccc21 | 40% |  | 
10 | CCCCN1/C(=C/C=C/C2=[N+](CCCC)c3ccc4ccccc4c3C2(C)C)C(C)(C)c2c1ccc1ccccc21 | 91% |  | 
11 | CCN1/C(=C/C=C/c2sc3ccccc3[n+]2CC)Sc2ccccc21 | 46% |  | 
12 | CCN1/C(=C/C=C/c2sc3cc(Br)ccc3[n+]2CC)Sc2cc(Br)ccc21 | 88% | 6.43 | 
13 | CCN1/C(=C/C=C(Cl)/C=C/C2=[N+](CC)c3ccc4ccccc4c3C2(C)C)C(C)(C)c2c1ccc1ccccc21 | 69% |  | 
14 | CC[N+]1=C(C)C(C)(C)c2ccccc21 | inactive |  | inhibition [1]: inactive; inhibition [2]: inactive
15 | CC1(C)C(/C=C/C=C2/N(CCCc3ccccc3)c3ccccc3C2(C)C)=[N+](CCCc2ccccc2)c2ccccc21 | 41% |  | inhibition [1]: 101%; inhibition [2]: 100%
16 | CC1=[N+](CCCc2ccccc2)c2ccccc2C1(C)C | inactive |  | inhibition [1]: inactive; inhibition [2]: 80%
17 | CCCCN1/C(=C/C=C/c2sc3ccc(Br)cc3[n+]2CCCC)Sc2ccc(Br)cc21 | 91% | 2.03 | Ratio IC50 [8]: 3; Ratio IC50 [9]: 3; IC50 [6]: 8.36 µM; IC50 [7]: 7.23 µM
18 | CC1(C)C(/C=C/C(Cl)=C/C=C2/N(CCCc3ccccc3)c3ccc4ccccc4c3C2(C)C)=[N+](CCCc2ccccc2)c2ccc3ccccc3c21 | 96.3% | 1.81 | 
19 | CC1(C)C(/C=C/C=C/C=C2/N(CCCc3ccccc3)c3ccc4ccccc4c3C2(C)C)=[N+](CCCc2ccccc2)c2ccc3ccccc3c21 | 70.2% | 5.76 | 
20 | C(/C=C/c1sc2ccccc2[n+]1CCCc1ccccc1)=C1/Sc2ccccc2N1CCCc1ccccc1 | 76% |  | 
21 | CCCCN1/C(=C/C=C/c2sc3ccccc3[n+]2CCCC)Sc2ccccc21 | 79% |  | 
22 | CC1(C)C(/C=C/C=C2/N(CCCc3ccccc3)c3ccc(Cl)cc3C2(C)C)=[N+](CCCc2ccccc2)c2ccc(Cl)cc21 | 100% | 1.15 | 
23 | CCCCN1/C(=C\C=C\C2=[N+](CCCC)c3ccc4ccccc4c3C2(C)C)C(C)(C)c2c1ccc1ccccc21 |  | 2.56 | 
24 | CCN1/C(=C/C=C/C2=[N+](CC)c3ccc4ccccc4c3C2(C)C)C(C)(C)c2c1ccc1ccccc21 | 27% |  | 
25 | CCCCN1/C(=C/C=C/c2sc3cc(Br)ccc3[n+]2CCCC)Sc2cc(Br)ccc21 | 93% | 2.67 | 
26 | CCCCN1/C(=C/C(/C=C/c2ccccc2)=C/c2sc3ccccc3[n+]2CCCC)Sc2ccccc21 | 48% |  | 

Second part, led by results:

Row | inhibition [3] | IC50 [4] [µM] | Compound | also measured
27 | 35% |  | CN1/C(=C/C=C/C2=[N+](CCCc3ccccc3)c3ccccc3C2(C)C)C(C)(C)c2ccccc21 | inhibition [1]: 96%; inhibition [2]: 101%
28 | 36% |  | CCCC[N+]1=C(/C=C/C=C2/N(C)c3ccccc3C2(C)C)C(C)(C)c2cc(Br)ccc21 | 
29 | 2% |  | CN1/C(=C/C=C/C2=[N+](CCC[N+](C)(C)C)c3ccccc3C2(C)C)C(C)(C)c2ccccc21 | 
30 | 4% |  | CCN1/C(=C\C=C\C2=[N+](CC)c3ccccc3C2(C)C)C(C)(C)c2ccccc21 | inhibition [1]: 42%; inhibition [2]: 60.6%
31 | inactive |  | CC[N+]1=C(/C=C/C=C2/N(C)c3ccccc3C2(C)C)C(C)(C)c2ccccc21 | inhibition [1]: 9%; inhibition [2]: 41%
32 | inactive |  | CN1/C(=C/C=C/C2=[N+](CCC[N+](C)(C)C)c3ccc(S(=O)(=O)[O-])cc3C2(C)C)C(C)(C)c2ccccc21 | 
33 | 101% | 1.25 | CC1(C)C(/C=C/C=C2/N(CCCc3ccccc3)c3ccc(Br)cc3C2(C)C)=[N+](CCCc2ccccc2)c2ccc(Br)cc21 | 
34 | 7% |  | CCN1/C(=C/C=C/C2=[N+](CC)c3ccc(Cl)cc3C2(C)C)C(C)(C)c2cc(Cl)ccc21 | 
35 | 48% |  | CCCCN1/C(=C/C=C/C2=[N+](CCCC)c3ccc(Br)cc3C2(C)C)C(C)(C)c2cc(Br)ccc21 | 
36 | inactive |  | CCCCN1/C(=C/C=C/C2=[N+](CCCC)c3ccccc3C2(C)C)C(C)(C)c2ccccc21 | inhibition [1]: 48%; inhibition [2]: 91%
37 | 8% |  | CCCC[N+]1=C(/C=C/C=C2/N(C)c3ccccc3C2(C)C)C(C)(C)c2ccccc21 | inhibition [1]: 32%; inhibition [2]: 79%
38 | 34% |  | CCCCN1/C(=C/C=C/C2=[N+](CCCC)c3ccc(Cl)cc3C2(C)C)C(C)(C)c2cc(Cl)ccc21 | 
39 | inactive |  | CN1/C(=C/C=C/C2=[N+](CCCS(=O)(=O)[O-])c3ccccc3C2(C)C)C(C)(C)c2ccccc21 | 
40 | 11% |  | CCN1/C(=C/C=C/C2=[N+](CC)c3ccc(Br)cc3C2(C)C)C(C)(C)c2cc(Br)ccc21 | 
